In ChEMBL document CHEMBL1687780, “Mutations in 23S rRNA at the peptidyl transferase center and their relationship to linezolid binding and cross-resistance” (2010):
≈ marks a conversion by molar mass, not a printed value.

Experiments:
Assay type in all cases: functional
[1] = tested on: Mycolicibacterium smegmatis; test: Antibacterial activity against Mycobacterium smegmatis harboring 23S rRNA A2572U1 mutant after 24 generation times
Outline: (§1)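 M. smegmatis SMR5 strains with one rRNA operon on a plasmid integrated at attB, grown in LB + 0.05% Tween 80 at 37°C to visible growth, diluted to OD600 0.02, and mixed 1:1 with 2-fold antibiotic dilutions. Tested ranges were linezolid 0.125–64 μg/ml and chloramphenicol, clindamycin, valnemulin 1–512 μg/ml. Incubation ran 37°C for 24 generation times of each strain. MIC was the lowest concentration with complete visual inhibition. Parent/wild-type controls were on each plate.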

[2] = tested on: Mycolicibacterium smegmatis; test: Antibacterial activity against Mycobacterium smegmatis SZ558 after 24 generation times; outline: as §1
[3] = tested on: Mycolicibacterium smegmatis; test: Antibacterial activity against Mycobacterium smegmatis harboring 23S rRNA G2032A, U2504G mutant after 24 generation times; outline: as §1
[4] = tested on: Mycolicibacterium smegmatis; test: Antibacterial activity against Mycobacterium smegmatis harboring 23S rRNA G2576U mutant after 24 generation times; outline: as §1
[5] = tested on: Mycolicibacterium smegmatis; test: Antibacterial activity against Mycobacterium smegmatis harboring 23S rRNA C2499U mutant after 24 generation times; outline: as §1
[6] = tested on: Mycolicibacterium smegmatis; test: Antibacterial activity against Mycobacterium smegmatis harboring 23S rRNA C2499A2 mutant after 24 generation times; outline: as §1
[7] = tested on: Mycolicibacterium smegmatis; test: Antibacterial activity against Mycobacterium smegmatis harboring 23S rRNA A2058G mutant after 24 generation times; outline: as §1
[8] = tested on: Mycolicibacterium smegmatis; test: Antibacterial activity against wild type Mycobacterium smegmatis after 24 generation times; outline: as §1
[9] = tested on: Mycolicibacterium smegmatis; test: Antibacterial activity against Mycobacterium smegmatis harboring 23S rRNA G2032C mutant after 24 generation times; outline: as §1
[10] = tested on: Mycolicibacterium smegmatis; test: Antibacterial activity against Mycobacterium smegmatis harboring 23S rRNA C2055A, A2572U mutant after 24 generation times; outline: as §1
[11] = tested on: Mycolicibacterium smegmatis; test: Antibacterial activity against Mycobacterium smegmatis harboring 23S rRNA C2612A mutant after 24 generation times; outline: as §1
[12] = tested on: Mycolicibacterium smegmatis; test: Antibacterial activity against Mycobacterium smegmatis harboring 23S rRNA C2055A, U2504G mutant after 24 generation times; outline: as §1
[13] = tested on: Mycolicibacterium smegmatis; test: Antibacterial activity against Mycobacterium smegmatis harboring 23S rRNA G2505A mutant after 24 generation times; outline: as §1
[14] = tested on: Mycolicibacterium smegmatis; test: Antibacterial activity against Mycobacterium smegmatis harboring 23S rRNA A2453U mutant after 24 generation times; outline: as §1
[15] = tested on: Mycolicibacterium smegmatis; test: Antibacterial activity against Mycobacterium smegmatis harboring 23S rRNA C2055A mutant after 24 generation times; outline: as §1
[16] = tested on: Mycolicibacterium smegmatis; test: Antibacterial activity against Mycobacterium smegmatis harboring 23S rRNA U2504G mutant after 24 generation times; outline: as §1
[17] = tested on: Mycolicibacterium smegmatis; test: Antibacterial activity against Mycobacterium smegmatis harboring 23S rRNA G2032A, C2499A mutant after 24 generation times; outline: as §1
[18] = tested on: Mycolicibacterium smegmatis; test: Antibacterial activity against Mycobacterium smegmatis harboring 23S rRNA C2571G mutant after 24 generation times; outline: as §1
[19] = tested on: Mycolicibacterium smegmatis; test: Antibacterial activity against Mycobacterium smegmatis harboring 23S rRNA G2032A mutant after 24 generation times; outline: as §1
[20] = tested on: Mycolicibacterium smegmatis; test: Antibacterial activity against Mycobacterium smegmatis harboring 23S rRNA A2503G mutant after 24 generation times; outline: as §1

SMILES	MIC [1]	MIC [2]	MIC [3]	MIC [4]	MIC [5]	MIC [6]	MIC [7]	MIC [8]	MIC [9]	MIC [10]	MIC [11]	MIC [12]	MIC [13]	MIC [14]	MIC [15]	MIC [16]	MIC [17]	MIC [18]	MIC [19]	MIC [20]
O=C(N[C@H](CO)[C@H](O)c1ccc([N+](=O)[O-])cc1)C(Cl)Cl [CHLORAMPHENICOL]	8 µg/mL (≈ 24.8 µM)	32 µg/mL (≈ 99 µM)	256 µg/mL (≈ 792 µM)	256 µg/mL (≈ 792 µM)	32 µg/mL (≈ 99 µM)	32 µg/mL (≈ 99 µM)	32 µg/mL (≈ 99 µM)	32 µg/mL (≈ 99 µM)	32 µg/mL (≈ 99 µM)	64 µg/mL (≈ 198 µM)	64 µg/mL (≈ 198 µM)	128 µg/mL (≈ 396 µM)	128 µg/mL (≈ 396 µM)	32 µg/mL (≈ 99 µM)	32 µg/mL (≈ 99 µM)	512 µg/mL (≈ 1580 µM)	64 µg/mL (≈ 198 µM)	32 µg/mL (≈ 99 µM)	32 µg/mL (≈ 99 µM)	128 µg/mL (≈ 396 µM)
CCC[C@@H]1C[C@@H](C(=O)N[C@@H]([C@H]2O[C@H](SC)[C@H](O)[C@@H](O)[C@H]2O)[C@H](C)Cl)N(C)C1 [CLINDAMYCIN]	16 µg/mL (≈ 37.6 µM)	16 µg/mL (≈ 37.6 µM)	16 µg/mL (≈ 37.6 µM)	64 µg/mL (≈ 151 µM)	16 µg/mL (≈ 37.6 µM)	16 µg/mL (≈ 37.6 µM)	> 1030 µg/mL	16 µg/mL (≈ 37.6 µM)	128 µg/mL (≈ 301 µM)	512 µg/mL (≈ 1200 µM)	16 µg/mL (≈ 37.6 µM)	16 µg/mL (≈ 37.6 µM)	16 µg/mL (≈ 37.6 µM)	32 µg/mL (≈ 75.3 µM)	32 µg/mL (≈ 75.3 µM)	16 µg/mL (≈ 37.6 µM)	16 µg/mL (≈ 37.6 µM)	16 µg/mL (≈ 37.6 µM)	32 µg/mL (≈ 75.3 µM)	8 µg/mL (≈ 18.8 µM)
CC(=O)NC[C@H]1CN(c2ccc(N3CCOCC3)c(F)c2)C(=O)O1 [LINEZOLID]	4 µg/mL (≈ 11.9 µM)	2 µg/mL (≈ 5.93 µM)	64 µg/mL (≈ 190 µM)	64 µg/mL (≈ 190 µM)	2 µg/mL (≈ 5.93 µM)	2 µg/mL (≈ 5.93 µM)	2 µg/mL (≈ 5.93 µM)	2 µg/mL (≈ 5.93 µM)	4 µg/mL (≈ 11.9 µM)	64 µg/mL (≈ 190 µM)	4 µg/mL (≈ 11.9 µM)	32 µg/mL (≈ 94.9 µM)	16 µg/mL (≈ 47.4 µM)	4 µg/mL (≈ 11.9 µM)	0.5 µg/mL (≈ 1.48 µM)	8 µg/mL (≈ 23.7 µM)	8 µg/mL (≈ 23.7 µM)	4 µg/mL (≈ 11.9 µM)	2 µg/mL (≈ 5.93 µM)	8 µg/mL (≈ 23.7 µM)
C=C[C@]1(C)C[C@@H](OC(=O)CSC(C)(C)CNC(=O)[C@H](N)C(C)C)[C@]2(C)[C@H](C)CC[C@]3(CCC(=O)[C@H]32)[C@@H](C)[C@@H]1O [VALNEMULIN]	128 µg/mL (≈ 227 µM)	32 µg/mL (≈ 56.7 µM)	128 µg/mL (≈ 227 µM)	32 µg/mL (≈ 56.7 µM)	32 µg/mL (≈ 56.7 µM)	64 µg/mL (≈ 113 µM)	64 µg/mL (≈ 113 µM)	32 µg/mL (≈ 56.7 µM)	128 µg/mL (≈ 227 µM)	128 µg/mL (≈ 227 µM)	32 µg/mL (≈ 56.7 µM)	64 µg/mL (≈ 113 µM)	32 µg/mL (≈ 56.7 µM)	64 µg/mL (≈ 113 µM)	64 µg/mL (≈ 113 µM)	64 µg/mL (≈ 113 µM)	128 µg/mL (≈ 227 µM)	32 µg/mL (≈ 56.7 µM)	128 µg/mL (≈ 227 µM)	32 µg/mL (≈ 56.7 µM)
